# Source: ChEMBL document CHEMBL5143598, “Cytotoxic Sesquiterpenoids from Ammoides atlantica Aerial Parts” (J Nat Prod, 2022)
# pIC50: −log10 of the molar value. Activity calls are given as the source filed them. No cut-off for these calls is given here.
# How the values were obtained:
# [1] = system: Jurkat; assay: Antiproliferative activity against human Jurkat cells assessed as reduction in cell viability measured after 48 hrs by colorimetric based MTT assay; format: functional
# Summary of the method: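 Jurkat leukemia cells kept in RPMI with 10% FBS, 2 mM L-glutamine and penicillin/streptomycin at 37 °C, 5% CO2. Plated at 3.5 × 10^3 cells/well and left 24 h, then given fresh medium alone or with serial dilutions (40, 20, 10, 5 μM) for 48 h. Staurosporine 0.2 μM served as positive control. MTT added for 3 h, formazan dissolved in DMF/SDS solution at pH 4.5, OD read at 620 nm. Viability calculated as % of DMSO control. IC50 taken as the concentration giving 50% growth inhibition versus control.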
# [2] = system: A549; assay: Antiproliferative activity against human A549 cells assessed as reduction in cell viability measured after 48 hrs by colorimetric based MTT assay; format: functional; conditions: A549, 48 h
# [3] = system: A-375; assay: Antiproliferative activity against human A-375 cells assessed as reduction in cell viability measured after 48 hrs by colorimetric based MTT assay; format: functional; conditions: A-375, 48 h
# [4] = system: MCF7; assay: Antiproliferative activity against human MCF7 cells assessed as reduction in cell viability measured after 48 hrs by colorimetric based MTT assay; format: functional; conditions: MCF7, 48 h
# [5] = Antiproliferative activity against human HaCaT cells assessed as reduction in cell viability measured after 48 hrs by colorimetric based MTT assay
# [6] = system: A549; assay: Induction of apoptosis in human A549 cells assessed as increase accumulation of hypodiploid nuclei cells at 5 to 40 uM measured after 24 hrs by PI staining based flow cytometry analysis; format: functional, cell-based; conditions: dose 5-40 µM
# Summary of the method: (§1)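 A549, Jurkat or HaCaT cells plated at 3 × 10^4 cells/well, left 24 h, then exposed to 40, 20, 10 or 5 μM for 24 h. Staurosporine 0.2 μM served as positive control. Cells washed in PBS and stained 30 min at 4 °C in the dark with PI in 0.1% Triton X-100/0.1% sodium citrate. Analysed by flow cytometry with debris excluded by forward scatter and DNA on a log scale. Read-out is % hypodiploid nuclei. Three independent experiments in triplicate, mean ± SEM, Mann–Whitney U test.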
# [7] = system: HaCaT; assay: Induction of apoptosis in human HaCaT cells assessed as increase accumulation of hypodiploid nuclei cells at 5 to 40 uM measured after 24 hrs by PI staining based flow cytometry analysis; format: functional, cell-based; conditions: dose 5-40 µM; summary of the method: as §1
# [8] = system: HaCaT; assay: Induction of cell cycle arrest in human HaCaT cells assessed as accumulation at G2 phase at 40 uM measured after 24 hrs by PI staining based flow cytometry analysis; format: functional
# Summary of the method: (§2)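 HaCaT or Jurkat cells plated at 3 × 10^4 cells/well, left 24 h, then treated with 40, 20, 10 or 5 μM for 24 h. Staurosporine 0.2 μM served as positive control. DNA stained with PI and 10 000 events per sample acquired by flow cytometry. Percentages of cells in G0/G1, S and G2/M were derived from the DNA profiles. Three independent experiments in triplicate, mean ± SEM, Mann–Whitney U test.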
# [9] = system: Jurkat; assay: Induction of cell cycle arrest in human Jurkat cells assessed as accumulation at S phase measured after 24 hrs by PI staining based flow cytometry analysis; format: functional; conditions: dose 5-40 µM, DDE = dose-dependent effect; summary of the method: as §2
# [10] = system: HaCaT; assay: Induction of apoptosis in human HaCaT cells assessed as increase accumulation of hypodiploid nuclei cells measured after 24 hrs by PI staining based flow cytometry analysis; format: functional, cell-based; conditions: dose 5-40 µM, DDE = dose-dependent effect; summary of the method: as §1
# [11] = system: Jurkat; assay: Induction of apoptosis in human Jurkat cells assessed as increase accumulation of hypodiploid nuclei cells measured after 24 hrs by PI staining based flow cytometry analysis; format: functional, cell-based; conditions: dose 5-40 µM, DDE = dose-dependent effect; summary of the method: as §1
# [12] = system: A549; assay: Induction of apoptosis in human A549 cells assessed as increase accumulation of hypodiploid nuclei cells measured after 24 hrs by PI staining based flow cytometry analysis; format: functional, cell-based; conditions: dose 5-40 µM, DDE = dose-dependent effect; summary of the method: as §1
pIC50 [1],pIC50 [2],pIC50 [3],pIC50 [4],Compound,IC50 at 48 h [5] [µM],Activity [6],Activity [7],Activity [8],Activity [9],Activity [10],Activity [11],Activity [12]
< 5.00,< 5.00,< 5.00,< 5.00,C=C1C(=O)O[C@H]([C@H]2C(=O)C=C[C@]2(C)O)[C@@H]1CCC(C)=O,> 10,,,,,,,
< 5.00,< 5.00,< 5.00,< 5.00,C=C1[C@@H]2[C@H]3OC(=O)C(COC(C)=O)=C3CC[C@@]2(C)[C@H](O)C[C@@H]1O,> 10,,,,,,,
< 5.00,< 5.00,< 5.00,< 5.00,C=C1[C@@H]2[C@@H](OC(C)=O)/C(=C(\CO)C(=O)O)CC[C@@]2(C)[C@H](O)C[C@@H]1O,> 10,,,,,,,
< 5.00,< 5.00,< 5.00,< 5.00,CC(C)(O)/C=C/[C@H]1OC(=O)C[C@]1(C)O (relative stereo),> 10,,,,,,,
5.11,5.05,< 5.00,< 5.00,C=C1C(=O)O[C@H](C2=C(C)[C@@H](O)CC2=O)[C@@H]1CCC(C)=O,2.9,Active,Active,Active,Dde,Dde,Dde,Dde
< 5.00,< 5.00,< 5.00,< 5.00,CC(=O)O[C@@H]1CC(C)=C2C(=O)C=C(C)[C@@H]2[C@@H](O)[C@H]1C(C)C(=O)O (relative stereo),> 10,,,,,,,
< 5.00,< 5.00,< 5.00,< 5.00,C[C@H]1CC[C@]23O[C@]12C[C@H](C(C)(C)O)CC[C@@]3(C)O (relative stereo),> 10,,,,,,,
5.30,< 5.00,5.43,5.02,C=C1C(=O)O[C@@H]2C1C[C@@H](OC(C)=O)[C@@](C)(O)[C@@]13O[C@@H]1[C@@H]1O[C@]1(C)[C@H]23 (stereo not given in full),1.6,Active,Active,Active,Dde,Dde,Dde,Dde
< 5.00,< 5.00,< 5.00,< 5.00,C=C1C(=O)O[C@@H]2[C@H]1C[C@@H](OC(C)=O)[C@@](C)(O)[C@]13O[C@H]1[C@@H](Cl)[C@](C)(O)[C@H]23,3.5,,,,,,,
< 5.00,< 5.00,< 5.00,< 5.00,C=C(C)[C@@H](O)CC[C@@H](C)C1C[C@H](O)C(C)=C[C@@H]1O (relative stereo),> 10,,,,,,,
< 5.00,< 5.00,< 5.00,< 5.00,C=C1C(=O)O[C@H]2[C@H]1C[C@H](OC(C)=O)[C@](C)(O)[C@@]1(O)[C@@H](O)[C@H]3O[C@@]3(C)[C@H]21 (relative stereo),> 10,,,,,,,

Compound,pIC50 [1],pIC50 [2],pIC50 [3],pIC50 [4],IC50 at 48 h [5] [µM],Activity [6],Activity [7],Activity [8],Activity [9],Activity [10],Activity [11],Activity [12]
CN[C@@H]1C[C@H]2O[C@@](C)([C@@H]1OC)n1c3ccccc3c3c4c(c5c6ccccc6n2c5c31)C(=O)NC4 [STAUROSPORINE],5.49,,,,,,,,,,,
C=C1C(=O)O[C@@H]2C1C[C@@H](OC(C)=O)[C@](C)(O)[C@@]13C=C[C@@](C)(OO1)C23 (stereo not given in full),5.33,5.39,< 5.00,< 5.00,1.7,,,,,,,
